Measurements taken from ChEMBL document CHEMBL2146382, “Cytotoxic and antineoplastic activity of timosaponin A-III for human colon cancer cells” (J Nat Prod, 2011).
Activity calls are given as the source filed them. The calls are words filed in the database; no cut-off is given here.

Legend:
[1] = tested on: HCT-15; test: Cell cycle arrest in human HCT15 cells assessed as accumulation at G0/G1 phase at 20 uM after 24 hrs using propidium-iodide staining by flow-cytometry (reference value: 37.0 %); format: functional
[2] = tested on: HCT-15; test: Cell cycle arrest in human HCT15 cells assessed as accumulation at G2/M phase at 20 uM after 24 hrs using propidium-iodide staining by flow-cytometry (reference value: 22.4 %); format: functional
[3] = tested on: HCT-15; test: Induction of apoptosis in human HCT15 cells assessed as DNA fragmentation at 5 to 20 uM after 24 hrs by agarose-gel electrophoresis; format: functional, cell-based
How it was run: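 HCT-15 cells seeded 1 × 10^6 per 100 mm dish, after 24 h given fresh medium with compound (0–20 μM) for 24 h; lysed in 50 mM Tris-HCl pH 7.5/20 mM EDTA/1% NP-40, RNase A then proteinase K digestion, ethanol/ammonium acetate precipitation; 4 μg DNA on 2% agarose, SYBR Gold stain.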

[4] = tested on: HCT-15; test: Antineoplastic activity against human HCT15 cells xenografted in nude BALB/c mouse assessed as inhibition of rate of tumor size at 5 mg/kg, ip 3 times a week for 4 weeks relative to control; format: functional; conditions: HCT-15, ip, 672 h, route intraperitoneal
How it was run: (§1)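 HCT-15 cells (2 × 10^6 in 200 μL medium) implanted subcutaneously in flanks of BALB/c-nu (nu/nu) mice; dosing began at ca. 80 mm3 tumours; groups of five, randomized. 2 or 5 mg/kg given ip three times weekly in ethanol–cremophor–H2O (0.5:0.5:99), vehicle controls; caliper volume (3.14·L·W·H/6) three times weekly for 30 days; Ki-67 immunohistochemistry on tumour sections (1:250, 4 °C overnight, DAB, hematoxylin counterstain).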

[5] = tested on: HCT-15; test: Antineoplastic activity against human HCT15 cells xenografted in nude BALB/c mouse assessed as inhibition of Ki-67 expression at 2 mg/kg, ip 3 times a week for 4 weeks by immunohistochemical analysis; format: functional, organism-based; set-up: dose 2 mg/kg; how it was run: as §1
[6] = tested on: HCT-15; test: Cell cycle arrest at G0/G1 phase in human HCT15 cells assessed as decrease in CDK4 expression at 5 to 20 uM after 12 to 24 hrs by Western blot analysis; format: functional, cell-based
How it was run: (§2)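 HCT-15 cells in RPMI/10% FBS exposed to test compound at various concentrations; lysates quantified by BCA, 30–50 μg protein run on 10% SDS-PAGE, transferred to PVDF, blocked 1 h in 5% milk/PBST, primary antibodies overnight at 4 °C, HRP anti-mouse IgG 1:1500 for 3 h at room temperature, ECL detection.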

[7] = tested on: HCT-15; test: Cell cycle arrest at G0/G1 phase in human HCT15 cells assessed as suppression of Rb ser807/811 phosphorylation at 5 to 20 uM after 12 to 24 hrs by Western blot analysis; format: functional, cell-based; how it was run: as §2
[8] = tested on: HCT-15; test: Cell cycle arrest at […] phase in human HCT15 cells assessed as cyclin A down regulation at 5 to 20 uM after 12 to 24 hrs by Western blot analysis; format: functional, cell-based; how it was run: as §2
[9] = tested on: HCT-15; test: Cell cycle arrest at M phase in human HCT15 cells assessed as decrease in cyclin B1 level at 5 to 20 uM after 12 to 24 hrs by Western blot analysis; format: functional, cell-based; how it was run: as §2
[10] = tested on: HCT-15; test: Induction of apoptosis in human HCT15 cells assessed as suppression of procaspase-3 expression at 5 to 20 uM after 12 to 24 hrs by Western blot analysis; format: functional, cell-based
How it was run: (§3)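 HCT-15 cells (RPMI, 10% heat-inactivated FBS, antibiotics-antimycotics, 37 C, 5% CO2) exposed to compound. Cells lysed, protein measured by BCA, 30-50 μg per lane resolved on 10% SDS-PAGE and electroblotted to PVDF. Membranes blocked 1 h in 5% nonfat milk/PBST, probed with primary antibodies overnight at 4 C, then HRP anti-mouse IgG 1:1500 for 3 h at room temperature. Detection by ECL; β-actin antibody available.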

[11] = tested on: HCT-15; test: Induction of apoptosis in human HCT15 cells assessed as increase in caspase-8 expression after 12 to 24 hrs by Western blot analysis; format: functional, cell-based; how it was run: as §2
[12] = tested on: HCT-15; test: Induction of apoptosis in human HCT15 cells assessed as increase in caspase-9 expression after 12 to 24 hrs by Western blot analysis; format: functional, cell-based; how it was run: as §3
[13] = tested on: HCT-15; test: Induction of apoptosis in human HCT15 cells assessed as increase in caspase-3 expression after 12 to 24 hrs by Western blot analysis; format: functional, cell-based; how it was run: as §2
[14] = tested on: HCT-15; test: Induction of apoptosis in human HCT15 cells assessed as suppression of Bcl2 expression at 5 to 20 uM after 24 hrs by Western blot analysis; format: functional, cell-based; how it was run: as §3
[15] = tested on: SW480; test: Growth inhibition of human SW480 cells; format: functional, cell-based
How it was run: (§4)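 SRB assay: cells at 5 × 10^4 cells/mL were exposed to a concentration series for 3 days, fixed with 10% TCA and stained with sulforhodamine B. Survival was expressed as % of solvent-treated control and IC50 taken by nonlinear regression of % survival versus concentration. Media held 10% heat-inactivated FBS plus antibiotics: RPMI (HCT-15, HCT 116, HT-29), RPMI with 25 mM HEPES (SW480, SW620), DMEM (MRC-5, Hs68). Cultures were kept at 37 C, 5% CO2.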

[16] = tested on: HCT-15; test: Cell cycle arrest in human HCT15 cells assessed as increase in cyclin D1 expression up to 10 uM after 12 to 24 hrs by Western blot analysis; format: functional, cell-based; how it was run: as §2
[17] = tested on: HCT-15; test: Induction of apoptosis in human HCT15 cells assessed as change in Bax expression at 5 to 20 uM after 24 hrs by Western blot analysis; format: functional, cell-based; how it was run: as §2
[18] = tested on: HCT-15; test: Cytotoxicity against human HCT15 cells assessed as dead cells up to 20 uM after 12 to 24 hrs by phase contrast microscopy; format: functional, cell-based
How it was run: (§5)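 HCT-15 cells treated with 0–20 μM for 12 and 24 h, vehicle-treated controls; morphology examined and photographed under phase-contrast microscope.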

[19] = tested on: HCT-15; test: Cytotoxicity against human HCT15 cells assessed as morphological changes with distinct rounded shapes and detachment after 12 to 24 hrs by phase-contrast microscopy; format: functional, cell-based; how it was run: as §5
[20] = tested on: HCT-15; test: Cell cycle arrest in human HCT15 cells assessed as accumulation at sub-G1 phase at 5 uM after 12 hrs using propidium-iodide staining by flow-cytometry (reference value: 5.2 %); format: functional
[21] = tested on: HCT-15; test: Cell cycle arrest in human HCT15 cells assessed as accumulation at G0/G1 phase at 10 uM after 12 hrs using propidium-iodide staining by flow-cytometry (reference value: 44.4 %); format: functional
[22] = tested on: HCT-15; test: Cell cycle arrest in human HCT15 cells assessed as accumulation at G0/G1 phase at 20 uM after 12 hrs using propidium-iodide staining by flow-cytometry (reference value: 44.4 %); format: functional
[23] = tested on: HCT-15; test: Cell cycle arrest in human HCT15 cells assessed as accumulation at S phase at 20 uM after 12 hrs using propidium-iodide staining by flow-cytometry (reference value: 34.7 %); format: functional
[24] = tested on: HCT-15; test: Cell cycle arrest in human HCT15 cells assessed as accumulation at G0/G1 phase at 10 uM after 24 hrs using propidium-iodide staining by flow-cytometry (reference value: 37.0 %); format: functional
[25] = tested on: HCT-15; test: Antineoplastic activity against human HCT15 cells xenografted in nude BALB/c mouse assessed as tumor growth inhibition at 2 to 5 mg/kg, ip 3 times a week for 4 weeks; format: functional, organism-based; how it was run: as §1
[26] = tested on: HCT-15; test: Cytotoxicity against human HCT15 cells after 3 days; format: functional, cell-based; conditions: HCT-15, 72 h; how it was run: as §4

## C[C@H]1CC[C@@]2(OC1)O[C@H]1C[C@H]3[C@@H]4CC[C@@H]5C[C@@H](O[C@@H]6O[C@H](CO)[C@H](O)[C@H](O)[C@H]6O[C@@H]6O[C@H](CO)[C@@H](O)[C@H](O)[C@H]6O)CC[C@]5(C)[C@H]4CC[C@]3(C)[C@H]1[C@@H]2C [TIMOSAPONIN AIII]
[1]
  Activity: 43.4%
[2]
  Activity: 0%
[3]
  Activity: Active
[4]
  inhibition in vivo at 5 mg/kg: 37.3%
[5]
  Activity: Active
[6]
  Activity: Active
[7]
  Activity: Active
[8]
  Activity: Active
[9]
  Activity: Active
[10]
  Activity: Active
[11]
  Activity: Active
[12]
  Activity: Active
[13]
  Activity: Active
[14]
  Activity: Active
[15]
  IC50: 13.1 µM
[16]
  Activity: Active
[17]
  Activity: inactive
[18]
  Activity: Active
[19]
  Activity: Dose-dependent effect
[20]
  Activity: 4.8%
[21]
  Activity: 43.2%
[22]
  Activity: 12.2%
[23]
  Activity: 4.2%
[24]
  Activity: 47.9%
[25]
  TGI: Active
[26]
  IC50: 6.1 µM
